According to ChEMBL document CHEMBL1124994, “New and versatile approaches to the synthesis of CPP-related competitive NMDA antagonists. Preliminary structure-activity relationships and pharmacological evaluation” (J Med Chem, 1990):
pIC50: −log10 of the molar value.

Key:
Glutamate NMDA receptor [1] = experiment: Binding affinity was determined by the ability to displace [3H]-CPP from N-methyl-D-aspartate glutamate receptor of rat brain
How it was run: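 Radioligand displacement of [3H]CPP from rat cortical crude synaptic membranes.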

[2] = biological target: T1, Glutamate NMDA receptor (Rattus norvegicus) (UniProt P35439+Q00959+Q00960+Q00961+Q62645+Q8VHN2+Q9R1M7); experiment: Binding affinity for glutamate-stimulated TCP binding site of N-methyl-D-aspartate glutamate receptor from rat brain by using [3H]-TCP as radioligand; ant = antagonist; conditions: filed as antagonist
How it was run: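 Crude synaptic membranes from rat whole brain minus cerebellum and brainstem, stored at -70 °C, treated with 0.01% Triton X-100 in 50 mM Tris-HCl pH 7.6 at 37 °C for 30 min, then washed. Incubated with 15 mg tissue and 1 nM [3H]TCP in 5 mM Tris-HCl pH 8.0 for 1 h at 25 °C. Filtered on PEI-treated filters, counted by scintillation. Nonspecific binding: 100 µM (+)-SKF 10047.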

Glutamate NMDA receptor [3] = experiment: Inhibition of N-methyl-D-aspartate glutamate receptor by using [3H]CPP as a radioligand from the rat cortical membranes.; assay type: cell membranes, Membrane
[4] = biological target: T1, Glutamate NMDA receptor (Rattus norvegicus); experiment: Binding affinity for glutamate-stimulated TCP binding site of N-methyl-D-aspartate glutamate receptor from rat brain by using [3H]TCP as radioligand; Antagonist; conditions: filed as antagonist
How it was run: (§1)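 Rat whole brain minus cerebellum and brain stem; crude synaptic membranes stored at -70 °C, then treated with 0.01% Triton X-100 in 50 mM Tris-HCl pH 7.6 for 30 min at 37 °C and washed three times. Incubation with 15 mg wet tissue and 1 nM [3H]TCP in 5 mM Tris-HCl pH 8.0, 1 h, 25 °C. Filtration through PEI-treated glass-fiber filters, scintillation counting. Nonspecific binding defined with 100 µM (+)-SKF 10047.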

Glutamate NMDA receptor [5] = experiment: Compound was tested for inhibition of N-methyl-D-aspartate glutamate receptor by using [3H]CPP as a radioligand from the rat cortical membranes; assay type: cell membranes, Membrane
[6] = biological target: T1, Glutamate NMDA receptor (Rattus norvegicus); experiment: Binding affinity for glutamate-stimulated TCP binding site of N-methyl-D-aspartate glutamate receptor from rat brain by using [3H]TCP as radioligand; Agonist; conditions: filed as agonist
How it was run: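 Rat whole brain minus cerebellum and brainstem, crude synaptic membranes stored at -70 °C; thawed, treated with 0.01% Triton X-100 in 50 mM Tris-HCl pH 7.6 at 37 °C for 30 min, washed ≥3 times. Test agents incubated with 15 mg tissue (wet weight) and [3H]TCP 1 nM in 5 mM Tris-HCl pH 8.0, 1 h, 25 °C. Filtration, scintillation counting; nonspecific binding with 100 μM (+)-SKF 10047.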

[7] = biological target: T1, Glutamate NMDA receptor (Rattus norvegicus); conditions: filed as agonist
Glutamate NMDA receptor [8] = experiment: Compound was tested for inhibition of [3H]CPP binding from N-methyl-D-aspartate glutamate receptor in the rat cortical membranes.; assay type: cell membranes, Membrane
[9] = biological target: T1, Glutamate NMDA receptor (Rattus norvegicus); experiment: Binding affinity for glutamate-stimulated TCP binding site of N-methyl-D-aspartate glutamate receptor from rat brain by using [3H]TCP as radioligand;Antagonist; conditions: filed as antagonist; how it was run: as §1

For `NC(CCCP(=O)(O)O)C(=O)O` (stereo not given), the pIC50 (Glutamate NMDA receptor [1]) was 6.54 and the GSTCP activity [2] was “Antagonist”.

`CP(=O)(O)CCCN1CCNC(C(=O)O)C1` (stereo not given) was tested, and the pIC50 (Glutamate NMDA receptor [3]) was 6.11 and the GSTCP activity [2] was “Antagonist”.

`O=C(O)[C@@H]1C[C@H](CP(=O)(O)O)CCN1` [SELFOTEL] was tested, and the pIC50 (Glutamate NMDA receptor [3]) was 7.19 and the GSTCP activity [4] was “Antagonist”.

`O=C(O)C1CN(CCCP(=O)(O)O)CCN1CCC(c1ccccc1)c1ccccc1` (stereo not given) gave a pIC50 (Glutamate NMDA receptor [5]) of under 4.00.

With `O=C(O)C1CN(CCCP(=O)(O)O)CCN1` (stereo not given) the pIC50 (Glutamate NMDA receptor [3]) was 7.10 and the GSTCP activity [6] was “Agonist”.

With `O=C(O)C1CN(CCCCP(=O)(O)O)CCN1` (stereo not given) the pIC50 (Glutamate NMDA receptor [3]) was 4.32 and the GSTCP activity [4] was “Antagonist”.

With `N[C@@H](CCC(=O)O)C(=O)O` the GSTCP activity [7] was “Agonist”.

Molecule `O=C(O)C1CN(CCCP(=O)(O)O)CCN1CCCCC(c1ccccc1)c1ccccc1` (stereo not given) has a pIC50 (Glutamate NMDA receptor [3]) of under 4.00.

In the case of `CN1CCN(CCCP(=O)(O)O)CC1C(=O)O` (stereo not given), the pIC50 (Glutamate NMDA receptor [3]) was 4.32.

Molecule `O=C(O)C1CN(CCCP(=O)(O)O)CCN1CCCCc1ccccc1` (stereo not given) has a pIC50 (Glutamate NMDA receptor [3]) of under 4.00.

With `CN[C@H](CC(=O)O)C(=O)O` [N-METHYL-D-ASPARTIC ACID (NMDA)] the pIC50 (Glutamate NMDA receptor [8]) was 5.34 and the GSTCP activity [7] was “Agonist”.

For `O=C(O)C1CN(C(c2ccccc2)P(=O)(O)O)CCN1` (stereo not given), the pIC50 (Glutamate NMDA receptor [8]) was 4.88, the pIC50 (Glutamate NMDA receptor [3]) was 5.24 and the GSTCP activity [4] was “Antagonist”.

With `O=C(O)C1CN(c2cccc(P(=O)(O)O)c2)CCN1` (stereo not given) the pIC50 (Glutamate NMDA receptor [3]) was 4.08.

Work on `O=C(O)C1CN(Cc2cccc(CP(=O)(O)O)c2)CCN1` (stereo not given) yielded a pIC50 (Glutamate NMDA receptor [3]) of under 4.00.

For `O=C(O)C1CN(c2ccccc2P(=O)(O)O)CCN1` (stereo not given), the pIC50 (Glutamate NMDA receptor [5]) was under 4.00.

For `O=C(O)C1CN(CP(=O)(O)O)CCN1` (stereo not given), the pIC50 (Glutamate NMDA receptor [5]) was 6.49 and the GSTCP activity [4] was “Antagonist”.

Work on `O=C(O)C1CN(CCCP(=O)(O)O)CCN1CCC=C(c1ccccc1)c1ccccc1` (stereo not given) yielded a pIC50 (Glutamate NMDA receptor [3]) of under 4.00.

With `O=C(O)CCCN1CCNC(C(=O)O)C1` (stereo not given) the pIC50 (Glutamate NMDA receptor [3]) was 6.07 and the GSTCP activity [9] was “Antagonist”.

In the case of `NC(CCCCCP(=O)(O)O)C(=O)O` (stereo not given) [AP-7], the pIC50 (Glutamate NMDA receptor [3]) was 6.12 and the GSTCP activity [2] was “Antagonist”.

`O=C(O)c1ccccc1C(=O)N1CCNC(C(=O)O)C1` (stereo not given) gave a pIC50 (Glutamate NMDA receptor [3]) of under 4.00.

With `O=C(O)C1CN(CCP(=O)(O)O)CCN1` (stereo not given) the pIC50 (Glutamate NMDA receptor [3]) was 5.01 and the GSTCP activity [4] was “Antagonist”.

With `O=C(O)CN1CCNC(C(=O)O)C1` (stereo not given) the pIC50 (Glutamate NMDA receptor [3]) was 4.80 and the GSTCP activity [4] was “Antagonist”.
